Measured values from different studies.
Each line is one published result; the experiments were not run side by side.
DHFR: Dihydrofolate reductase (DHFR, Homo sapiens, UniProt P00374)
Tmem97: Sigma intracellular receptor 2 (Tmem97, Rattus norvegicus, UniProt Q5U3Y7)

| Compound | target | read-out | action | technique | tested at | measurement | result |
| --- | --- | --- | --- | --- | --- | --- | --- |
| Cc1cccc(C)c1NC(=S)NN=Cc1ccc(N2CCCCC2)cc1 | DHFR | enzyme activity | inhibitor |  | 500 µM | inhibition | 87.5% |
| Cc1cc([C@@H](C)Nc2ccccc2C(=O)O)c2nc(N3CCC(F)(F)CC3)c(C#N)c(=O)n2c1 | Serine/threonine-protein kinase PLK1 (PLK1, Homo sapiens, UniProt P53350) | binding |  | competition with immobilised ligand | 1 µM | remaining binding | 100% |
| S=C(NCc1ccccc1)NN=Cc1ccc(N2CCCCC2)cc1 | DHFR | enzyme activity | inhibitor |  | 500 µM | inhibition | 82.8% |
| C=CC(=O)N1CCC(COCC(=O)N2CCN(c3nc(-c4cnc(N)nc4C(F)F)nc(N4CCOC[C@@H]4C)n3)CC2)CC1 | Calcium/calmodulin-dependent protein kinase type II subunit alpha (CAMK2A, Homo sapiens, UniProt Q9UQM7) | binding |  | competition with immobilised ligand | 1 µM | remaining binding | 100% |
| CNc1ncc2c(/C=C/C(=O)N3CCC(OC)CC3)nn(Cc3cccc(C(F)(F)F)c3)c2n1 | Mitogen-activated protein kinase kinase kinase 8 (MAP3K8, Homo sapiens, UniProt P41279) | enzyme activity | inhibitor | radiometric | 1 µM | remaining activity | 112% |
| COc1cc(-c2cncc3c2CN(C)Cc2cc(N4CCNCC4)ccc2-3)cc(OC)c1OC | MAPK/MAK/MRK overlapping kinase (MOK, Homo sapiens, UniProt Q9UQ07) | enzyme activity | inhibitor |  | 1 µM | remaining activity | 103% |
| COc1cc([C@@H]2c3cc4c(cc3[C@@H](O[C@@H]3O[C@@H]5CO[C@@H](C)O[C@H]5[C@H](O)[C@H]3O)[C@H]3COC(=O)[C@H]23)OCO4)cc(OC)c1O | DNA topoisomerase 2-alpha (TOP2A, Homo sapiens, UniProt P11388) | enzyme activity | inhibitor |  | 7.8 µM | inhibition | 89.5% |
| COc1cccc(NC(=S)NN=Cc2ccc(N3CCCCC3)cc2)c1 | DHFR | enzyme activity | inhibitor |  | 500 µM | inhibition | 84.9% |
| C[C@H]1C(=O)/C(=C/c2ccccc2)[C@H]2C[C@@H]1N(Cc1ccccc1)C[C@@]2(C)O | Tmem97 | ligand displacement |  | radioligand | 1 µM | inhibition | 0% |
| S=C(NN=Cc1ccc(N2CCCCC2)cc1)Nc1cccc(Br)c1 | DHFR | enzyme activity | inhibitor |  | 500 µM | inhibition | 83.7% |
| CC(C)OC(=O)CNc1cccc(CN(Cc2ccc(-n3cccn3)cc2)S(=O)(=O)c2cccnc2)n1 | Rho-associated protein kinase 1 (ROCK1, Homo sapiens, UniProt Q13464) | enzyme activity | inhibitor |  | 10 µM | inhibition | ≥ 50% |
| COc1ccc2[nH]c3c(c2c1)[C@H]1C[C@@H]([C@H]3C)N(Cc2ccccc2)C[C@]1(C)O | Tmem97 | ligand displacement |  | radioligand | 1 µM | inhibition | 0% |
